The target in test [1] is T1, Adenosine receptor A1 (Homo sapiens) (UniProt P30542).
T1 sequence (whole entry): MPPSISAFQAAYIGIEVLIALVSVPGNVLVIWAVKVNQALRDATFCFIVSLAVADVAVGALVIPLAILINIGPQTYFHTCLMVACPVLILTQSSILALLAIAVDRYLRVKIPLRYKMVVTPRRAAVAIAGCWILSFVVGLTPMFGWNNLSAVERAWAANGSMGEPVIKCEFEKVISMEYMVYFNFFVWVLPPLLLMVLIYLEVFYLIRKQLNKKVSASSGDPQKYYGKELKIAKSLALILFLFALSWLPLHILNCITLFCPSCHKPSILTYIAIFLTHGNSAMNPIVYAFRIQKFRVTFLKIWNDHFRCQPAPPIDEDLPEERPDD
As to the kind of experiment: Potentiation of CCPA-induced displacement of [3H]-DPCPX from human adenosine A1 receptor expressed in CHO cell membranes at 10 uM after 90 mins relative to CCPA-treated control. Summed up: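 CCPA (0.01 nM–1 µM) competition against [³H]DPCPX in hA1-CHO membranes, with or without compound at 10 µM. Nonspecific binding defined with 1 µM DPCPX. Ki calculated from IC50 by the Cheng-Prusoff equation; CCPA Ki shift given as fold change; three experiments.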

Test [2] addresses T1, Adenosine receptor A1 (Homo sapiens). Briefly: Potentiation of [3H]CCPA binding to human adenosine A1 receptor expressed in CHO cell membranes at 10 uM after 90 mins relative to [3H]CCPA-treated control.
Test [3] deals with T2, Adenosine receptor A3 (Homo sapiens) (UniProt P0DMS8).
T2 sequence (whole entry): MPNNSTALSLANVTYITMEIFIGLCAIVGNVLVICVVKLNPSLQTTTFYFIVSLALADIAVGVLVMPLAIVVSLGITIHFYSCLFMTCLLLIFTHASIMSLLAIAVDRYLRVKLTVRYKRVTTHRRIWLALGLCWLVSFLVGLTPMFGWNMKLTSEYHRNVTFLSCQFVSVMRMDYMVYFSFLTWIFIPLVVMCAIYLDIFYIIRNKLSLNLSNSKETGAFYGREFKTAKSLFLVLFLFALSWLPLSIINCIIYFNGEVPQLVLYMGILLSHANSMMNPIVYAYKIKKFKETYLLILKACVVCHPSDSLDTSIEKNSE
Briefly: Displacement of [3H]-MRE-3008-F20 from human adenosine A3 receptor expressed in CHO cell membranes at 10 uM by scintillation counting analysis relative to control. The method in brief:
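A3-expressing CHO membranes in 50 mM Tris-HCl, 10 mM MgCl₂, 1 mM EDTA pH 7.4 with 2 nM [³H]MRE-3008-F20. Incubated 120 min at 4 °C. Compound 10 µM in 1% DMSO final. Filtration and scintillation counting; percent inhibition of specific binding.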

The target in test [4] is Adenosine receptor A2a (Homo sapiens) (UniProt P29274). As to the kind of experiment: Displacement of [3H]-ZM241385 from human adenosine A2A receptor expressed in CHO cell membranes at 10 uM by scintillation counting analysis relative to control. The method in brief: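 A2A-expressing CHO membranes, pretreated with adenosine deaminase, in 50 mM Tris-HCl, 10 mM MgCl₂ pH 7.4 with 1 nM [³H]ZM 241385. Incubated 60 min at 4 °C. Compound 10 µM in 1% DMSO final. Filtration and scintillation counting; percent inhibition of specific binding.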
Adenosine receptor A2a (Homo sapiens), sequence (P29274 whole entry): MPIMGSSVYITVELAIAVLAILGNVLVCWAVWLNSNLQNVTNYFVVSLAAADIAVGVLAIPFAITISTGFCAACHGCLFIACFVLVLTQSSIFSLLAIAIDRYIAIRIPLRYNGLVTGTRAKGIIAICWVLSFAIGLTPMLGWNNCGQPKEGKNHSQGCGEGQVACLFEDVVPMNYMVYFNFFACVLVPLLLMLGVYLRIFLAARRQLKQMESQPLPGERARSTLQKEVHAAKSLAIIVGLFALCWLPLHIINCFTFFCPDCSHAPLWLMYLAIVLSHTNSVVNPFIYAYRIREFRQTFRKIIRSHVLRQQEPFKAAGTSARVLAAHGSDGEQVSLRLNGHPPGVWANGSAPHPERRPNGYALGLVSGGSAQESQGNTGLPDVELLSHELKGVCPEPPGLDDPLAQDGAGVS

Test [5] deals with T1, Adenosine receptor A1 (Homo sapiens). As to the kind of experiment: Displacement of [3H]-DPCPX from human adenosine A1 receptor expressed in CHO cell membranes at 10 uM by scintillation counting analysis relative to control. The method in brief:
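hA1-CHO membranes, pretreated with adenosine deaminase, in 50 mM Tris-HCl pH 7.4 with 1 nM [³H]DPCPX. Incubated 120 min at 25 °C. Compound 10 µM added from 100-fold DMSO stock, 1% DMSO final. Bound ligand collected on glass-fibre filters and counted by scintillation; percent inhibition of specific binding.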

For test [6] the target is unchanged. As to the kind of experiment: Allosteric enhancement of human adenosine A1 receptor expressed in CHO cells assessed as inhibition of forskolin-stimulated cAMP production at 100 nM preincubated for 10 mins followed by forskolin challenge measured after 5 mins by scintillation counting analysis in presence of CCPA relative to control. The class given is functional, cell-based. Summed up:
(§1)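 hA1-CHO cells (10⁶ cells/mL) in phosphate buffer with adenosine deaminase 1.0 IU/mL and Ro 20-1724 0.5 mM, preincubated 10 min at 37 °C. Compound added for 10 min, alone or at 100 nM with CCPA 1 pM. Forskolin 1 µM added for 5 min, stopped with cold 6% TCA. cAMP measured by [³H]-cAMP competition protein-binding assay; percent inhibition versus control; three experiments.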

Test [7] shares this target. Briefly: Allosteric enhancement of human adenosine A1 receptor expressed in CHO cells assessed as inhibition of forskolin-stimulated cAMP production at 10 uM preincubated for 10 mins followed by forskolin challenge measured after 5 mins by scintillation counting analysis relative to control. Format: functional, cell-based. The method in brief: as §1

SMILES strings stand for the structures.

`CC(C)(C)Cc1csc(N)c1C(=O)c1ccc(Cl)c(Cl)c1`: the fold change (FC) in test [1] came out at 2; in test [2], 4.1. Further, the inhibition was 10% in test [3]; 1% in test [4]; 1% in test [5]; 41% in test [6]; 43% in test [7].
Regarding `CC(C)(C)Cc1c(-c2ccccc2)sc(N)c1C(=O)c1cccc(C(F)(F)F)c1`, the fold change (FC) is 3.6 in test [1] and 4 in test [2]. In addition, the inhibition in test [3] stood at 1%; in test [4] it was 1%; in test [5], 1%; in test [6] it was 39%; in test [7], 38%.
For the molecule `Cc1cccc(-c2sc(N)c(C(=O)c3ccc(Cl)cc3)c2CC(C)(C)C)c1`, the fold change (FC) in test [1] was found to be 4.1; in test [2] it was 4.7. The inhibition is 1% in test [3]; 1% in test [4]; 1% in test [5]; 51% in test [6]; 47% in test [7].
For the molecule `CC(C)(C)Cc1c(-c2ccc(F)cc2F)sc(N)c1C(=O)c1ccc(Cl)cc1`, the fold change (FC) in test [1] was determined as 3.6; in test [2], 5.3. Moreover, the inhibition turned out to be 1% in test [3]; 1% in test [4]; 1% in test [5]; 49% in test [6]; 48% in test [7].
Turning to `CC(C)(C)Cc1c(-c2ccncc2)sc(N)c1C(=O)c1ccc(Cl)cc1`, the fold change (FC) in test [1] was 2.8; in test [2], 4. Moreover, the inhibition was 6% in test [3]; 1% in test [4]; 1% in test [5]; 46% in test [6]; 42% in test [7].
In the case of `CC(C)(C)Cc1c(-c2ccccc2)sc(N)c1C(=O)c1ccc(Cl)cc1Cl`, the figures for the fold change (FC) in test [1] and in test [2] were 4.4 and 6.8, respectively. In addition, the inhibition worked out at 1% in test [3]; 1% in test [4]; 1% in test [5]; 55% in test [6]; 52% in test [7].
As for `CC(C)(C)Cc1c(-c2ccc(OC(F)(F)F)cc2)sc(N)c1C(=O)c1ccc(Cl)cc1`, the results for the fold change (FC) in test [1] and in test [2] were 4.6 and 6.4, respectively. Moreover, the inhibition in test [3] was found to be 1%; in test [4] it was 1%; in test [5], 1%; in test [6], 55%; in test [7], 56%.
Take `COc1cccc(-c2sc(N)c(C(=O)c3ccc(Cl)cc3)c2CC(C)(C)C)c1`: the figures for the fold change (FC) in test [1] and in test [2] were 5.8 and 6.3, respectively. The inhibition in test [3] is 1%; in test [4], 2%; in test [5], 1%; in test [6] it was 57%; in test [7], 55%.
Consider `Cc1csc(N)c1C(=O)c1ccc(Cl)cc1`, for which the fold change (FC) in test [1] worked out at 1.6; in test [2], 1.5. Moreover, the inhibition was 1% in test [3]; 1% in test [4]; 1% in test [5]; 18% in test [6]; 16% in test [7].
As to `CC(C)(C)Cc1c(-c2ccsc2)sc(N)c1C(=O)c1ccc(Cl)cc1`, the fold change (FC) in test [1] was determined as 4.7; in test [2], 6.4. The inhibition in test [3] was 4%; in test [4], 1%; in test [5], 2%; in test [6], 67%; in test [7] it was 62%.
As to `CC(C)(C)Cc1c(-c2cccnc2)sc(N)c1C(=O)c1ccc(Cl)cc1`, the results for the fold change (FC) in test [1] and in test [2] were 2.2 and 3.7, respectively. Moreover, the inhibition in test [3] amounted to 1%; in test [4], 1%; in test [5], 1%; in test [6], 41%; in test [7], 37%.
`Cc1noc(C)c1-c1sc(N)c(C(=O)c2ccc(Cl)cc2)c1CC(C)(C)C`: the figures for the fold change (FC) in test [1] and in test [2] were 1.1 and 1.4, respectively. In addition, the inhibition in test [3] is 1%; in test [4], 1%; in test [5], 1%; in test [6] it was 19%; in test [7], 12%.
On to `CC(C)(C)Cc1c(-c2ccccc2)sc(N)c1C(=O)c1cccc(Cl)c1`, for which the fold change (FC) in test [1] is 3.1; in test [2], 6.3. Also, the inhibition turned out to be 5% in test [3]; 4% in test [4]; 2% in test [5]; 57% in test [6]; 59% in test [7].
As for `CC(C)(C)Cc1c(-c2ccccc2)sc(N)c1C(=O)c1ccc(Cl)cc1`, the fold change (FC) came to 4.8 in test [1] and 6.9 in test [2]. For the same molecule, the inhibition was determined as 1% in test [3]; 1% in test [4]; 1% in test [5]; 53% in test [6]; 51% in test [7].
With `CC(C)(C)Cc1c(-c2ccc(F)cc2)sc(N)c1C(=O)c1ccc(Cl)cc1`, the values for the fold change (FC) in test [1] and in test [2] were 3.7 and 5.5, respectively. For the same molecule, the inhibition in test [3] stood at 9%; in test [4], 1%; in test [5], 1%; in test [6], 52%; in test [7], 50%.
On to `COc1ccccc1-c1sc(N)c(C(=O)c2ccc(Cl)cc2)c1CC(C)(C)C`, for which the fold change (FC) in test [1] worked out at 1.9; in test [2] it was 2.5. The inhibition in test [3] was 1%; in test [4], 1%; in test [5], 1%; in test [6], 29%; in test [7], 27%.
For `CC(C)(C)Cc1c(-c2ccc(Cl)cc2)sc(N)c1C(=O)c1ccc(Cl)cc1`, the fold change (FC) amounted to 4 in test [1] and 5.8 in test [2]. Besides, the inhibition in test [3] stood at 1%; in test [4] it was 1%; in test [5] it was 1%; in test [6], 58%; in test [7], 57%.
In the case of `CC(C)(C)Cc1c(-c2cn[nH]c2)sc(N)c1C(=O)c1ccc(Cl)cc1`, the fold change (FC) in test [1] is 1.7; in test [2], 2.5. In addition, the inhibition in test [3] was found to be 1%; in test [4] it was 1%; in test [5], 1%; in test [6], 31%; in test [7] it was 27%.
With `COc1ccc(-c2sc(N)c(C(=O)c3ccc(C)cc3)c2CC(C)(C)C)cc1`, the fold change (FC) stood at 5.4 in test [1] and 7.4 in test [2]. In addition, the inhibition came to 5% in test [3]; 3% in test [4]; 1% in test [5]; 60% in test [6]; 64% in test [7].
For the molecule `CC(C)(C)Cc1c(Br)sc(N)c1C(=O)c1ccc(Cl)c(Cl)c1`, the fold change (FC) in test [1] came to 4; in test [2] it was 4.5. For the same molecule, the inhibition in test [3] was determined as 1%; in test [4], 1%; in test [5], 1%; in test [6] it was 40%; in test [7], 42%.
